From ChEMBL document CHEMBL1143665, “Novel acyclic enediynes inhibit Cyclin A and Cdc25C expression and induce apoptosis phenomenon to show potent antitumor proliferation” (2007)
The source made the active and inactive calls. No cut-off for these calls is given here.

Columns and labels:
SF-295 = assay: Cytotoxicity against human SF295 cells; type: functional
M14 = assay: Cytotoxicity against human M14 cells; type: functional
K562 [1] = assay: Cytotoxicity against human K562 cells; type: functional
SK-OV-3 = assay: Cytotoxicity against human SKOV3 cells; type: functional
DU-145 = assay: Cytotoxicity against human DU145 cells; type: functional
MDA-MB-231 = assay: Cytotoxicity against human MDA-MB-231 cells; type: functional
SR = assay: Cytotoxicity against human SR cells; type: functional
HCT-15 = assay: Cytotoxicity against human HCT15 cells; type: functional
LOX IMVI = assay: Cytotoxicity against human LOX IMVI cells; type: functional
OVCAR-3 = assay: Cytotoxicity against human OVCAR-3 cells; type: functional
MDA-MB-435 = assay: Cytotoxicity against human MDA-MB-435 cells; type: functional
K562 [2] = assay: Cell cycle arrest in human K562 cells by accumulation at G0/G1 phase cell at 50 uM after 24 hrs relative to control; type: functional
Procedure, shortened: (§1)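 K-562 cells (RPMI 1640, 10% fetal calf serum, 37 °C, 5% CO2) exposed 24 h, pelleted, fixed in ice-cold 70% ethanol 30 min, RNase A (1 mg/ml) 37 °C 30 min, propidium iodide stain 30 min at room temperature in the dark; DNA content of 10,000 events by flow cytometry; phase and sub-G1 percentages compared with untreated control.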

K562 [3] = assay: Cell cycle arrest in human K562 cells by accumulation at S phase cell at 50 uM after 24 hrs relative to control; type: functional; procedure, shortened: as §1
K562 [4] = assay: Cell cycle arrest in human K562 cells by accumulation at G2/M phase cell at 50 uM after 24 hrs relative to control; type: functional; procedure, shortened: as §1
K562 [5] = assay: Induction of apoptosis in human K562 cells assessed as accumulation at subG1 phase at 50 uM after 24 hrs relative to control; type: functional; procedure, shortened: as §1
K562 [6] = assay: Decrease in Cyclin A protein levels in human K562 cells at 25 uM; type: functional, cell-based
Procedure, shortened: (§2)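 Western blot of treated K-562 cells: lysis in Tris pH 7.5/1% NP-40/EDTA/NaCl with protease inhibitors on ice 30 min, spun 20,000g 30 min 4 °C; 50 µg lysate on 12% SDS-PAGE, PVDF transfer, probed with anti-Cdk1, -Cdk2, -Cyclin A, -Cyclin B1 or -Cdc25C; enhanced chemiluminescence detection.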

K562 [7] = assay: Decrease in Cyclin A protein levels in human K562 cells at 50 uM; type: functional, cell-based; procedure, shortened: as §2
K562 [8] = assay: Decrease in Cdc25C protein levels in human K562 cells at 25 uM; type: functional, cell-based; procedure, shortened: as §2
K562 [9] = assay: Decrease in Cdc25C protein levels in human K562 cells at 50 uM; type: functional, cell-based; procedure, shortened: as §2
K562 [10] = assay: Effect on Cyclin B protein levels in human K562 cells at 25 uM; type: functional, cell-based; procedure, shortened: as §2
K562 [11] = assay: Effect on Cyclin B protein levels in human K562 cells at 50 uM; type: functional, cell-based; procedure, shortened: as §2
K562 [12] = assay: Effect on Cdk1 protein levels in human K562 cells at 25 uM; type: functional, cell-based; procedure, shortened: as §2
K562 [13] = assay: Effect on Cdk1 protein levels in human K562 cells at 50 uM; type: functional, cell-based; procedure, shortened: as §2
K562 [14] = assay: Effect on Cdk2 protein levels in human K562 cells at 25 uM; type: functional, cell-based; procedure, shortened: as §2
K562 [15] = assay: Effect on Cdk2 protein levels in human K562 cells at 50 uM; type: functional, cell-based; procedure, shortened: as §2
Caspase-3 (Homo sapiens) [16] = target: T1, Caspase-3 (Homo sapiens) (UniProt P42574); assay: Increase in caspase 3 activation in human K562 cells at 50 uM relative to control; type: cell-based
T1 sequence (whole entry): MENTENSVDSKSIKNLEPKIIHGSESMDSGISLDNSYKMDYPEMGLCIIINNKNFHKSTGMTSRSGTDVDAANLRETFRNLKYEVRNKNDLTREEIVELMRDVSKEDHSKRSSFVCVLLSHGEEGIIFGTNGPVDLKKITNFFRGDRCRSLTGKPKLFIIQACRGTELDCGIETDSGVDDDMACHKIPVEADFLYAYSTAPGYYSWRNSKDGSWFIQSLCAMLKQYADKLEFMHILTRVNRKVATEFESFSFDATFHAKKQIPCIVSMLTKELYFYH
Procedure, shortened: (§3)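 K-562 cells treated 24 h, washed, lysed in 50 mM Tris-HCl pH 7.4, 1 mM EDTA, 10 mM EGTA, spun 18,000g 3 min; lysate (50 µg protein) incubated with 100 µM caspase-specific colorimetric substrate at 37 °C for 1 h; cleavage read as absorbance at 405 nm, expressed as fold of control.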

Caspase-3 (Homo sapiens) [17] = target: T1, Caspase-3 (Homo sapiens); assay: Increase in caspase 3 activation in human K562 cells at 25 uM relative to control; type: cell-based; procedure, shortened: as §3
Caspase-8 (Homo sapiens) [18] = target: Caspase-8 (Homo sapiens) (UniProt Q14790); assay: Increase in caspase 8 activation in human K562 cells at 25 uM relative to control; type: cell-based; procedure, shortened: as §3
Chain of Caspase-8 (Homo sapiens) (Q14790 217-374 limits assumed): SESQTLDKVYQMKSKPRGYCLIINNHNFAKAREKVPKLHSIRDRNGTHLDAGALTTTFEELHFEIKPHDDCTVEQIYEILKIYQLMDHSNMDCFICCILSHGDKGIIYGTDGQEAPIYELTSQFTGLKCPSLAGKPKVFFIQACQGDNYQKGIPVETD
Chain of Caspase-8 (Homo sapiens) (Q14790 385-479 limits assumed): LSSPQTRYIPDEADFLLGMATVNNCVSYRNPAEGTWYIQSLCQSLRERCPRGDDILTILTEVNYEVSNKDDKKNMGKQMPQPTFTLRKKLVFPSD

Caspase-8 (Homo sapiens) [19] = target: Caspase-8 (Homo sapiens) (UniProt Q14790); assay: Increase in caspase 8 activation in human K562 cells at 50 uM relative to control; type: cell-based; procedure, shortened: as §3
Caspase-9 (Homo sapiens) [20] = target: T2, Caspase-9 (Homo sapiens) (UniProt P55211); assay: Increase in caspase 9 activation in human K562 cells at 25 uM relative to control; type: cell-based; procedure, shortened: as §3
T2 sequence (whole entry): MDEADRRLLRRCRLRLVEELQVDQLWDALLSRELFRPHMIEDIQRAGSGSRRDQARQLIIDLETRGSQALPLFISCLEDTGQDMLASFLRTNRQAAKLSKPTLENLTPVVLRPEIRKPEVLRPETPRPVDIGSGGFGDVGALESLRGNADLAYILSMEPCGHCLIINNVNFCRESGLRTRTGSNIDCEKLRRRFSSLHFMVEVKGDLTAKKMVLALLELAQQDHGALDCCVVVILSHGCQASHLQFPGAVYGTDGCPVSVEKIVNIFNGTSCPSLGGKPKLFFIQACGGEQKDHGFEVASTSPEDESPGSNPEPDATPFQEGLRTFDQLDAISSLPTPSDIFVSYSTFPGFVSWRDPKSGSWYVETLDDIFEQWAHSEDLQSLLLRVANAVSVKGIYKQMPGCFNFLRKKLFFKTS

Caspase-9 (Homo sapiens) [21] = target: T2, Caspase-9 (Homo sapiens); assay: Increase in caspase 9 activation in human K562 cells at 50 uM relative to control; type: cell-based; procedure, shortened: as §3
K562 [22] = assay: Induction of apoptosis in human K562 cells at 50 uM in presence of Z-DEVD-FMK; type: functional
Procedure, shortened: (§4)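 K-562 cells preincubated 1 h with caspase-3 (Z-DEVD-FMK), -8 (Z-IETD-FMK) or -9 (Z-LEHD-FMK) inhibitor, then exposed 24 h; cells fixed in 70% ethanol, RNase A (500 U/ml) 37 °C 15 min, propidium iodide 50 µg/ml in PBS; sub-G1 fraction by flow cytometry.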

K562 [23] = assay: Induction of apoptosis in human K562 cells at 50 uM in presence of Z-IETD-FMK; type: functional; procedure, shortened: as §4
K562 [24] = assay: Induction of apoptosis in human K562 cells at 50 uM in presence of Z-LEHD-FMK; type: functional; procedure, shortened: as §4

OCCCCC#Cc1ccccc1C#Cc1ccccc1
GI50 (SF-295): 0.15 µM | GI50 (M14): 10 µM | GI50 (K562 [1]): 21.1 µM | GI50 (SK-OV-3): 10.7 µM | GI50 (DU-145): 5.22 µM | GI50 (MDA-MB-231): 4.29 µM

OCC#Cc1ccccc1C#Cc1ccccc1
GI50 (SF-295): 20.6 µM | GI50 (M14): 10.6 µM | GI50 (K562 [1]): 26 µM | GI50 (SK-OV-3): 16.6 µM | GI50 (DU-145): 14.9 µM | GI50 (MDA-MB-231): 3.26 µM

OCCCCC#Cc1ccccc1C#Cc1ccccc1C(F)(F)F
GI50 (SF-295): 2.3 µM | GI50 (K562 [1]): 1.1 µM | GI50 (DU-145): 6.1 µM | GI50 (SR): 0.4 µM | GI50 (HCT-15): 3.5 µM | GI50 (LOX IMVI): 4.9 µM | GI50 (OVCAR-3): 2.3 µM | GI50 (MDA-MB-435): 0.8 µM | Activity (K562 [2]): 2.7% | Activity (K562 [3]): 10.8% | Activity (K562 [4]): 86.5% | Activity (K562 [5]): 10.47% | Activity (K562 [6]): Active | Activity (K562 [7]): Active | Activity (K562 [8]): Active | Activity (K562 [9]): Active | Activity (K562 [10]): inactive | Activity (K562 [11]): inactive | Activity (K562 [12]): inactive | Activity (K562 [13]): inactive | Activity (K562 [14]): inactive | Activity (K562 [15]): inactive

OCCCCC#Cc1ccccc1C#Cc1cccc(O)c1
GI50 (SF-295): 21 µM | GI50 (K562 [1]): 19.2 µM | GI50 (DU-145): 17.4 µM | GI50 (HCT-15): 13.6 µM | GI50 (LOX IMVI): 16.7 µM | GI50 (OVCAR-3): 20 µM | GI50 (MDA-MB-435): 16.1 µM | Activity (K562 [2]): 26.7% | Activity (K562 [3]): 37.1% | Activity (K562 [4]): 36.2% | Activity (K562 [5]): 18.25%

OCCC#Cc1ccccc1C#Cc1ccccc1
GI50 (SF-295): 28.1 µM | GI50 (M14): 16 µM | GI50 (K562 [1]): 11 µM | GI50 (SK-OV-3): 17.3 µM | GI50 (DU-145): 12.5 µM | GI50 (MDA-MB-231): 3.41 µM

OCCCCC#Cc1ccccc1C#Cc1cccs1
GI50 (SF-295): 19 µM | GI50 (K562 [1]): 20.3 µM | GI50 (DU-145): 13 µM | GI50 (SR): 1.8 µM | GI50 (HCT-15): 13.1 µM | GI50 (LOX IMVI): 13.9 µM | GI50 (OVCAR-3): 15 µM | GI50 (MDA-MB-435): 16.6 µM | Activity (K562 [2]): 22.7% | Activity (K562 [3]): 47.5% | Activity (K562 [4]): 29.8% | Activity (K562 [5]): 5.23%

OCCCCC#Cc1ccccc1C#Cc1ccc(O)cc1
GI50 (SF-295): 16.2 µM | GI50 (K562 [1]): 20.4 µM | GI50 (DU-145): 16.8 µM | GI50 (HCT-15): 14.1 µM | GI50 (LOX IMVI): 13.6 µM | GI50 (OVCAR-3): 14.8 µM | GI50 (MDA-MB-435): 16.1 µM | Activity (K562 [2]): 25.6% | Activity (K562 [3]): 39.5% | Activity (K562 [4]): 34.9% | Activity (K562 [5]): 23.56% | Fold change (Caspase-3 (Homo sapiens) [16]): 2.6 | Fold change (Caspase-3 (Homo sapiens) [17]): 1.4 | Fold change (Caspase-8 (Homo sapiens) [18]): 1.2 | Fold change (Caspase-8 (Homo sapiens) [19]): 1.8 | Fold change (Caspase-9 (Homo sapiens) [20]): 1.5 | Fold change (Caspase-9 (Homo sapiens) [21]): 1.7 | Activity (K562 [22]): 17% | Activity (K562 [23]): 19% | Activity (K562 [24]): 42%
